Holding throughout (assay type): functional
For experiment [1], the system named is Escherichia coli. The experiment is described as follows: Antimicrobial activity against Escherichia coli ATCC 8739 assessed as zone of inhibition after 24 hrs at 2 mg/0.1 ml by agar diffusion method. In outline: (§1)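 Bacteria were tested on seeded agar plates with 12.7-mm disks, each loaded with 0.1 ml of compound in Me2SO (stock used directly or Me2SO-diluted). Disks were held 30 min on a wire screen before placement, four per plate. Incubation was 37°, 24 hr. Inhibition zones were measured by caliper to the nearest 0.1 mm. Replicates were 2–4 per dilution over at least two separate days, averaged.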

Experiment [2] has as its system Escherichia coli. The experiment is described as follows: Antimicrobial activity against Escherichia coli ATCC 11303 assessed as zone of inhibition after 24 hrs at 2 mg/0.1 ml by agar diffusion method. The gist of the method:
as §1

For experiment [3], the system named is Escherichia coli. The experiment is described as follows: Antimicrobial activity against Escherichia coli ATCC 10586 assessed as zone of inhibition after 24 hrs at 2 mg/0.1 ml by agar diffusion method. The gist of the method:
as §1

Experiment [4] deals with Mycolicibacterium smegmatis. The experiment is described as follows: Antimicrobial activity against Mycobacterium smegmatis OU 10049 assessed as zone of inhibition after 48 hrs at 0.5 mg/0.1 ml by agar diffusion method. In outline: (§2)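 Mycobacterium disk diffusion on MDTM agar. Each disk (12.7 mm) got 0.1 ml of Me2SO solution, was air-stood 30 min, then was placed four per seeded plate. Plates were incubated at 37° for 48 hr. Zone diameter was measured by caliper to 0.1 mm. Results averaged 2–4 replicate disks and ≥2 independent-day experiments.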

A further experiment deals with Pseudomonas aeruginosa. The experiment is described as follows: Antimicrobial activity against Pseudomonas aeruginosa OU 10048 assessed as zone of inhibition after 24 hrs at 4 mg/0.1 ml by agar diffusion method. The gist of the method:
as §1

Another experiment has as its system Mycolicibacterium phlei. Briefly: Antimicrobial activity against Mycobacterium phlei ATCC 356 assessed as zone of inhibition after 48 hrs at 0.5 mg/0.1 ml by agar diffusion method. In outline:
as §2

For another experiment, the system named is Aspergillus niger. Briefly: Antimicrobial activity against Aspergillus niger OU S-23 assessed as zone of inhibition after 48 hrs at 4 mg/0.1 ml by agar diffusion method. The gist of the method: (§3)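 Disk agar diffusion on SDA. Compound in Me2SO stock, used neat or diluted in Me2SO, was loaded at 0.1 ml per 12.7-mm disk. Disks stood 30 min on mesh, then went four per seeded plate. Plates ran at 37° for 48 hr (A. niger) or 24 hr (C. albicans). Zones were read by caliper to 0.1 mm. There were 2–4 replicate disks per dilution and ≥2 experiments on separate days with same-day stocks; results were averaged.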

For a further experiment, the system named is Candida albicans. The experiment is described as follows: Antimicrobial activity against Candida albicans CDC MI-023 assessed as zone of inhibition after 24 hrs at 4 mg/0.1 ml by agar diffusion method. The gist of the method: as §3
Experiment [5] deals with Staphylococcus aureus. The experiment is described as follows: Antimicrobial activity against Staphylococcus aureus ATCC 10001 assessed as zone of inhibition after 24 hrs at 2 mg/0.1 ml by agar diffusion method. The gist of the method:
as §1

Experiment [6] has as its system Staphylococcus aureus. Briefly: Antimicrobial activity against Staphylococcus aureus ATCC 10014 assessed as zone of inhibition after 24 hrs at 2 mg/0.1 ml by agar diffusion method. The gist of the method:
as §1

SMILES strings stand for the structures.

On to `CC(CNC12CC3CC(CC(C3)C1)C2)C(=O)c1ccccc1.Cl` (stereo not given), for which the “inhibition zone (IZ)” value in the experiment on Escherichia coli [1] is 16.1 mm; in the experiment on Escherichia coli [2], 17.2 mm; with Escherichia coli [3] it was 16.4 mm; in experiment [4] it was 17 mm; in the experiment on Pseudomonas aeruginosa it was 15 mm; in the experiment with Mycolicibacterium phlei it was 17.3 mm. The “inhibition zone (IZ)” value with Aspergillus niger is 15 mm; with Candida albicans it was under 15 mm; with Staphylococcus aureus [5] it was 16.2 mm; with Staphylococcus aureus [6] it was 16.3 mm.
